Assay outcomes deposited in PubChem BioAssay by several laboratories.
The list is not random: actives were taken first. Their share in the collection is about 1.5%.
Rpn11 inh: inhibitors of human proteasome Rpn11; AID 588493; O00487; human 26S proteasome, Ub4-pepOG fluorescence polarization; 20S core pre-blocked with epoxomicin; 360,000 tested, 0.59% active; calls only at 20 µM;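 active = inhibition at 20 µM, scaled to each plate's controls, above about 33%, limit read from the data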
HNF4A DNA FP: change in binding of human HNF4 alpha to DNA; 360,000 tested, 0.3% active; activity change, % at 10 µM; HNF4a-FITC DNA binding, fluorescence polarization, 1 h; P41235; AID 1224865; in the data active = activity change above about 30%, passing the limit was not always enough
TPT1 inhibitor: inhibitors of Candida albicans tRNA 2'-phosphotransferase TPT1; recombinant caTPT1, FP RNA substrate dephosphorylation; inhibition, % at 5 µM; 300,000 tested, 0.81% active;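 active = inhibition above the mean of all tested compounds plus 3 SD, set per screening campaign, cut at about 24% in these data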
CSN inh: CSN deneddylation inhibition; Q92905; Purified CSN, SCF-Nedd8-OG deneddylation, fluorescence polarization; inhibition, % at 12.5 µM; 360,000 tested, 0.38% active;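 active = pattern-corrected inhibition above about 35%, with an unprinted fluorescence ratio check between 0.5 and 1.5, limit read from the data, passing the limit was not always enough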
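Assay system: purified human Csn5 enzyme expressed in HEK293T cells; Input: 0.24 nM Csn5 enzyme, final concentration; Reagent: 10 nM SCFSkp2-Nedd8OG; Compound dosing: 12.5 µM single point; Times: reaction 90 min, room temperature; Technique: fluorescence polarization readout.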
TPT1 inh confirm: TPT1 (C. albicans) inhibition, confirmation; recombinant caTPT1, fluorescence polarization, RNase T1 coupled; 2,400 tested, 74% active; AID 2149; inhibition, % at 5 µM; shares compounds with TPT1 inhibitor;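 active = inhibition above the primary screen limit, the mean inhibition of all tested compounds plus 3 SD, cut at about 25% in these data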
RNase T1 inh: blocks Aspergillus oryzae RNase T1, a TPT1 counter-screen; shares compounds with TPT1 inhibitor; RNase T1 cleavage, fluorescence polarization, 1536-well; inhibition, % at 5 µM; 2,400 tested, 83% active;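 active = inhibition above the solvent-only control well mean plus 3 SD, limit set per screening run, cut at about 23% in these data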;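 also: inhibitors block cleavage so intact labeled substrate keeps polarization high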
Rpn11 inh conf: confirmation of human proteasome Rpn11 inhibitors | purified human 26S proteasome, Ub4-pepOG fluorescence polarization; proteasome pretreated with epoxomicin | AID 602318 | shares compounds with Rpn11 inh | inhibition, % at 20 µM | 1,900 tested, 29% active
MMP-2 counter: MMP-2 (human) inhibition counter-screen. inhibition, % at 20 µM. recombinant MMP-2, FRET peptide cleavage fluorescence. shares compounds with Rpn11 inh. 1,900 tested, 4% active;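 also: human MMP-2 activated beforehand with APMA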
Thrombin FP: blocks bovine thrombin, flagging nonselective RPN11 hits | shares compounds with Rpn11 inh | bovine thrombin cleavage of Ub4-pepOG, fluorescence polarization | inhibition, % at 20 µM | 1,900 tested, 13% active | AID 602333;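 active = mean inhibition at least 40% at 20 µM, or signal 3 deviations below plate average, so some actives read negative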
Target sequence (P00735 whole entry, looked up): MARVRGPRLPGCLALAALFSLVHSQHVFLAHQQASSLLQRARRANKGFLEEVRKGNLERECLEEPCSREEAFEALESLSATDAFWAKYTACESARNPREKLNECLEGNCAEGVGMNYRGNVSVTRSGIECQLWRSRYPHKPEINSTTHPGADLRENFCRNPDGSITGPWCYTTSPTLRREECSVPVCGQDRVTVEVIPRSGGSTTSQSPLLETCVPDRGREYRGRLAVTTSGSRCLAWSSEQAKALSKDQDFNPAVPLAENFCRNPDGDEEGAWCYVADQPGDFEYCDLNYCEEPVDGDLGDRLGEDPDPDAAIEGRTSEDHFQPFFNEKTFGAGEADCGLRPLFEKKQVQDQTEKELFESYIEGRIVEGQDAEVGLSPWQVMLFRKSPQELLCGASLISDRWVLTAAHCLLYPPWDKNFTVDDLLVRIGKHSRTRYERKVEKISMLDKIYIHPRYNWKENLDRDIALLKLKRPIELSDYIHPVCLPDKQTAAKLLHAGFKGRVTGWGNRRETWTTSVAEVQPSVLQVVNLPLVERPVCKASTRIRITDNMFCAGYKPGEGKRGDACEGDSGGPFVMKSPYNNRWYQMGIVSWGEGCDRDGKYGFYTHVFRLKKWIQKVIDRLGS
Of the large screens only hits and unclear results are named; the others gave an inactive call (follow-up assays come after a bar, where shown). Rule as the data show it, unless noted: active = inhibition above about 40%; inactive = the rest.

OCCNc1ncnc2c1ncn2[C@H]1CN(Cc2ccncc2)C[C@@H](CO)O1	none (no result: TPT1 inhibitor)
CN1CCN(NC(=O)c2cn(-c3ccccc3)nc2-c2cccs2)CC1	none
O=C1NC(=Nc2ccc(O)cc2)S/C1=C/c1ccco1	none
CN1CCN(C(=O)/C(=C/c2ccc(N(C)C)cc2)NC(=O)c2ccccc2)CC1	Rpn11 inh active, TPT1 inhibitor 45 | TPT1 inh confirm 48 | RNase T1 inh 58 | Rpn11 inh conf inactive | MMP-2 counter inactive | Thrombin FP inactive
Cc1ccccc1Nc1cccc2nonc12	Rpn11 inh active, TPT1 inhibitor 37 | TPT1 inh confirm 42 | RNase T1 inh 54 | Rpn11 inh conf inactive | MMP-2 counter inactive | Thrombin FP inactive
Cc1c([C@@H]2C[C@H]3CN(Cc4cccc(Cl)c4)C(=O)[C@]34CCCN24)cnn1C	Rpn11 inh active, TPT1 inhibitor 32 | TPT1 inh confirm 34 | RNase T1 inh 48 | Rpn11 inh conf inactive | MMP-2 counter inactive | Thrombin FP inactive
CS(=O)(=O)N1Cc2cc(C(=O)NCC3CC3)nc(-c3cccc(-c4cccnc4)c3)c2[C@@H]1CCO	none (no result: Rpn11 inh, TPT1 inhibitor)
CCN(CC(=O)Nc1ccc(Br)cc1F)CC(=O)NC1CCS(=O)(=O)C1 (centres undefined)	none (no result: TPT1 inhibitor)
NS(=O)(=O)c1ccc(NC(=O)COC(=O)c2ccc(S(=O)(=O)N3CCOCC3)cc2)cc1	none (no result: TPT1 inhibitor)
Cc1c(Cl)cccc1NC(=O)COC(=O)c1c2c(nc3ccccc13)CCN(Cc1ccccc1)C2	Rpn11 inh active | Rpn11 inh conf inactive | MMP-2 counter inactive | Thrombin FP inactive
CCOc1ccc(Cl)cc1-c1cc(C(=O)NCc2cc(C(F)(F)F)cc(C(F)(F)F)c2)[nH]n1	none (no result: TPT1 inhibitor)
CN1C2C=CC(=O)C1C1C(=O)N(c3ccccc3)C(=O)C12 (centres undefined)	none (no result: TPT1 inhibitor)
O=C1CCCN1CCCNc1nc2c(S(=O)(=O)c3ccccc3)nnn2c2ccc(Cl)cc12	Rpn11 inh active | Rpn11 inh conf inactive | MMP-2 counter inactive | Thrombin FP inactive
CCN(CC)c1ccc(/C=N/NC(=O)c2ccco2)c(O)c1	Rpn11 inh active, TPT1 inhibitor 27 | TPT1 inh confirm 48 | RNase T1 inh 59 | Rpn11 inh conf inactive | MMP-2 counter inactive | Thrombin FP inactive
CCOc1ccc(N2C(=O)S/C(=C\c3ccc(O)c(OCC)c3)C2=O)cc1	Rpn11 inh active, TPT1 inhibitor 46 | TPT1 inh confirm 58 | RNase T1 inh 60 | Rpn11 inh conf inactive | MMP-2 counter inactive | Thrombin FP inactive
N#C/C(=C\c1cn(CCOc2ccccc2)c2ccccc12)C(=O)NCc1ccco1	Rpn11 inh active | Rpn11 inh conf inactive | MMP-2 counter inactive | Thrombin FP inactive
CN1C(=O)[C@@H]2C[C@@]3([C@@]45C[C@H]6C(=O)N(C)[C@@H](Cc7ccccc7)C(=O)N6[C@@H]4Nc4ccccc45)c4ccccc4N[C@H]3N2C(=O)[C@@H]1Cc1ccccc1	none
CC(C)n1ncc2c(C(=O)Nc3ccc(S(N)(=O)=O)cc3)cc(C3CC3)nc21	Rpn11 inh active, CSN inh 113 (no result: TPT1 inhibitor) | Rpn11 inh conf 90 | MMP-2 counter inactive | Thrombin FP inactive
O=C(NN1C(=O)/C(=C/c2ccc(O)c([N+](=O)[O-])c2)SC1=S)c1ccccc1Cl	Rpn11 inh active, TPT1 inhibitor 75 | TPT1 inh confirm 55 | RNase T1 inh 66 | Rpn11 inh conf 51 | MMP-2 counter inactive | Thrombin FP 42
CC(C)C[C@@H]1COc2cccc(N3CCSCC3)c2S(=O)(=O)N1	none (no result: Rpn11 inh, TPT1 inhibitor)
Cc1c(C(=O)N/N=C/c2ccc(O)c(Br)c2)sc(N)c1C#N	Rpn11 inh active, TPT1 inhibitor 27 | TPT1 inh confirm inactive | RNase T1 inh 24 | Rpn11 inh conf 54 | MMP-2 counter inactive | Thrombin FP 41
COCCn1c(SCC(=O)Nc2cccnc2Cl)nc2ccccc2c1=O	none (no result: TPT1 inhibitor)
COc1ccc(N/C=C\C(=O)c2ccc3c(c2)OCO3)cc1	none
CCOC(=O)c1c(NC(=O)COC(=O)c2cccnc2OCC)sc(C(=O)N(CC)CC)c1C	none (no result: TPT1 inhibitor)
COc1cc(/C=C2\SC(N3CCC(C)CC3)=NC2=O)ccc1O	Rpn11 inh active | Rpn11 inh conf inactive | MMP-2 counter inactive | Thrombin FP inactive
O=c1/c(=C\c2ccc(O)cc2)sc2n1C(c1ccccc1)C(c1ccccc1)=NN=2 (centres undefined)	Rpn11 inh active, HNF4A DNA FP 41, TPT1 inhibitor 62 | TPT1 inh confirm 65 | RNase T1 inh 76 | Rpn11 inh conf 95 | MMP-2 counter inactive | Thrombin FP 86
Cc1sc2ncn(CC(=O)NCCCC(=O)N3CCCCC3)c(=O)c2c1C	none
O=C(N/N=C/c1cc(Br)ccc1O)c1ccncc1	none
COc1cc(/C=C2\SC(N)=NC2=O)cc(Cl)c1O	Rpn11 inh active, TPT1 inhibitor 43 | TPT1 inh confirm 60 | RNase T1 inh 71 | Rpn11 inh conf 76 | MMP-2 counter inactive | Thrombin FP 57
CCN(CC)c1ccc(/C=N/N=C(c2ccccc2)c2ccccc2)c(O)c1	Rpn11 inh active, TPT1 inhibitor 36 | TPT1 inh confirm 98 | RNase T1 inh 104 | Rpn11 inh conf inactive | MMP-2 counter inactive | Thrombin FP inactive
Cc1ccc(N2CC(C)Cn3c2nc2c3c(=O)[nH]c(=O)n2C)cc1C (centres undefined)	none
COC(=O)CCCC1=CC2=CC(=O)C(C)(OC(=O)C3CCCC3)C(=O)C2=CO1 (centres undefined)	none (no result: Rpn11 inh, HNF4A DNA FP, CSN inh)
N#Cc1ccccc1COC(=O)c1cccc(S(=O)(=O)N2CCCC2)c1	none (no result: TPT1 inhibitor)
CCCCOc1ccc(N(CC(=O)NCCOC)C(=O)CCC(=O)Nc2ccccn2)cc1	none
COc1ccc(C(=O)Nc2nc3nc(-c4ccccc4)cc(=O)n3[nH]2)cc1	Rpn11 inh active (no result: TPT1 inhibitor) | Rpn11 inh conf inactive | MMP-2 counter inactive | Thrombin FP inactive
